Measurements from paper PMC10762718 (RSC Advances, 2024).

Tests used:
Format in all cases: cell-based
[1] = MTT cell viability assay, normal MCF-10A cells; settings: human, MCF-10A normal mammary epithelial cells
How it was run: (§1)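 Normal mammary epithelial MCF-10A cells were exposed to test compound at 25, 50 and 100 μM for 72 h. Cells were then given MTT after medium removal, 3 h at 37 °C in CO2. Formazan was dissolved in DMSO and absorbance read at 595 nm. Viability is expressed as percent of untreated control cells.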

[2] = test system: normal mammary epithelial MCF-10A cells; experiment: MTT cell viability assay, normal MCF-10A cells; settings: tested at 25, 50 and 100 μM
How it was run: as §1

[3] = test system: MCF-7 breast cancer cells; experiment: MTT cell viability assay, MCF-7; settings: Homo sapiens; for inhibition at 25 µM: MCF7; for IC50: MCF7, 72 h, read-out: IC50 against MCF-7 breast cancer cells line; for viability at 1 µM / viability at 10 µM / viability at 25 µM: MCF7, read-out: Cell viability (%) ±SD
How it was run: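 After medium removal, MTT was added for 3 h at 37 °C in CO2, formazan dissolved in DMSO and absorbance read at 595 nm. Viability is relative to untreated cells, triplicates, n = 3, ±SD. IC50 comes from plotting percent viability against concentration.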

[4] = test system: MDA-MB-231 (human breast cancer) cells; experiment: MTT cell viability assay, MDA-MB-231; settings: for inhibition at 25 µM: MDA-MB-231; for viability at 10 µM / viability at 25 µM / viability at 50 µM: MDA-MB-231, 72 h, read-out: Cell viability (%) ±SD
How it was run: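 MDA-MB-231 cells were grown as a monolayer in DMEM with 10% heat-inactivated FBS and 1% penicillin-streptomycin at 37 °C in humidified CO2, subcultured every third day with trypsin-EDTA, and used before passage 8. Cells were exposed 72 h to 10, 25 and 50 μM. Medium was removed, MTT added for 3 h at 37 °C, formazan dissolved in DMSO and read at 595 nm. Viability is relative to untreated control, triplicates, ±SD. IC50 comes from the viability-versus-concentration plot.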

MDA-MB-453 cells = experiment: MTT cell viability assay, MDA-MB-453; settings: for viability at 1 µM / viability at 10 µM / viability at 25 µM: Homo sapiens, MDA-MB-453, read-out: Cell viability (%) ±SD; for IC50 against MDA-MB-453 cells: tested at 1, 10 and 25 μM
How it was run: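 MDA-MB-453 (HER2-positive) cells were exposed to test compound at 1, 10 and 25 μM for 72 h. After medium removal, MTT was added for 3 h at 37 °C in CO2. Formazan was dissolved in DMSO and absorbance read at 595 nm. Percent viable cells are relative to untreated control cells.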

| Compound | viability at 72 h, 25 µM [1] [%] | viability at 72 h, 50 µM [1] [%] | viability at 72 h, 100 µM [1] [%] | growth inhibitory activity against normal breast epithelial cell (MCF-10A) [2] | inhibition at 25 µM [3] [%] | IC50 [3] [µM] | viability at 1 µM [3] [%] | viability at 10 µM [3] [%] | viability at 25 µM [3] [%] | inhibition at 25 µM [4] [%] | viability at 10 µM [4] [%] | viability at 25 µM [4] [%] | viability at 50 µM [4] [%] | viability at 1 µM (MDA-MB-453 cells) [%] | viability at 10 µM (MDA-MB-453 cells) [%] | viability at 25 µM (MDA-MB-453 cells) [%] | IC50 against MDA-MB-453 cells (MDA-MB-453 cells) |
| --- | --- | --- | --- | --- | --- | --- | --- | --- | --- | --- | --- | --- | --- | --- | --- | --- | --- |
| CC(=O)OC[C@@H]1O[C@H](n2cc(Cn3ccc4nc(-c5ccc(C(F)(F)F)cc5)cc(=O)n43)nn2)[C@@H](OC(C)=O)[C@H](OC(C)=O)[C@@H]1OC(C)=O (stereo in doubt) [Compound 36, (2S,3R,4R,5S,6S)-2-(Acetoxymethyl)-6-(4-((7-oxo-5-(4-(trifluoromethyl)phenyl)pyrazolo[1,5-a]pyrimidin-1(7H)-yl)methyl)-1H-1,2,3-triazol-1-yl)tetrahydro-2H-pyran-3,4,5-triyl triacetate] | 88.6 ± 1.5 | 86.1 ± 2.8 | 84.2 ± 3 | none of these compounds did have any growth inhibitory activity | ~50 | 4.93 | 52.3 ± 3.1 | 32.4 ± 0.9 | 28.1 ± 4.4 | ~50 | 70.4 ± 5.36 | 46.1 ± 3.32 | 41.2 ± 1.26 | 91.5 ± 4.6 | 82.9 ± 1.2 | 63.8 ± 1.7 | did not reach up to IC50 value |
| COc1ccc(-c2cc(=O)n3c(ccn3Cc3cn([C@H]4O[C@H](COC(C)=O)[C@@H](OC(C)=O)[C@H](OC(C)=O)[C@@H]4OC(C)=O)nn3)n2)cc1 [Compound 41, (2R,3R,4S,5S,6S)-2-(Acetoxymethyl)-6-(4-((5-(4-methoxyphenyl)-7-oxopyrazolo[1,5-a]pyrimidin-1(7H)-yl)methyl)-1H-1,2,3-triazol-1-yl)tetrahydro-2H-pyran-3,4,5-triyl triacetate] | 89.8 ± 2.8 | 84.2 ± 5.8 | 83 ± 1.5 | none of these compounds did have any growth inhibitory activity | ~50 | 21.8 | 72.8 ± 4.2 | 58.2 ± 3.8 | 48.1 ± 3.5 | ~50 | 66.7 ± 8.21 | 54.3 ± 6.12 | 44.2 ± 4.11 | 96.4 ± 4.8 | 77.4 ± 5.4 | 95.1 ± 35.7 | did not reach up to IC50 value |
